High-throughput results from PubChem.
The list is not random: actives were taken first. Their share in the collection is about 6.7%.
CSC inhib – blocks cancer stem cells; inhibition, % at 7.5 µM; actives 1.1% (n = 300,000); cancer stem cell-like cells viability, luminescence; in the data active = inhibition above about 75%; inconclusive = no clear call, values can overlap the other calls; tested in HMLE shEcad cells
GRIN3A LBD mod – NR3A (human) ligand-binding domain modulation | NR3A LBD differential scanning fluorimetry, Tm shift; 0% = protein alone, 100% = glycine-bound protein | Tm shift relative to glycine control, % at 25 µM | actives 2.5% (n = 340,000) | AID 1259313;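 active = melting temperature shift of at least 10% of the positive control shift, at one fixed dose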
CHOP inh – inhibitors of CHOP induction in ER stress response. CHO-K1 CHOP-promoter luciferase, tunicamycin-induced, 15-18 h. inhibition, % at 10 µM. actives 3.8% (n = 220,000);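 active = compounds that reduced the stress-induced luciferase reporter signal by more than about 70% of percent inhibition, limit read from the data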;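 note: 0% = tunicamycin plus vehicle and 100% = wells without tunicamycin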
T cruzi inh – T. cruzi replication inhibition; actives 1.4% (n = 300,000); inhibition, % (test concentration not listed); T. cruzi beta-gal in NIH3T3, luminescence, 90 h; AID 1885;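 active = mean inhibition across valid replicates above about 55%, limit read from the data; inconclusive = mean below that limit but half or more replicates reach it; inactive = mean below it, under half of replicates reach it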;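 note: signal also drops with host cell toxicity which is not excluded here; 0% = plate median of DMSO wells and 100% = zero luminescence signal; higher percent means less beta-gal luminescence so fewer parasites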
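System: NIH/3T3 fibroblasts plus reporter T. cruzi. Medium: DMEM plus 2% FBS. Probe or stimulus: 5000 reporter trypomastigotes per well. Compound: single 50 nL compound addition per well in DMSO. Incubation: co-culture of at least 90 h after 3 h attachment. Detection: GalScreen β-gal luminescence, detergent lysis, 60 min. Evaluation: parasite load inhibition, %.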
Beta apoptosis – blocks beta cell apoptosis | INS-1E cytokine-induced death, ATP luminescence, 48 h; percent of positive-control rescue, neutral wells zero | protection from apoptosis, % (test concentration not listed) | actives 0.8% (n = 300,000);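 active = Every replicate reaches about 75%, or at least half do and their mean reaches it too, limit read from the data; inconclusive = At least half of replicates reach the limit but their mean does not; inactive = Under half of replicates reach the limit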;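 note: 0% = cytokine-treated negative control wells and 100% = positive control rescue; higher means more ATP so stronger rescue from cytokine killing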
PREPL inh – human PREPL enzyme inhibition; AID 2751; inhibition, % at 5.96 µM; recombinant PREPL, fluorescence polarization activity-based probe; actives 0.68% (n = 320,000); Q4J6C6; in the data active = inhibition above about 43%;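 note: 0% = enzyme with DMSO and 100% = wells lacking enzyme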
* hit, by the source's call; ? = inconclusive; . = no result given.

SMILES	CSC inhib	GRIN3A LBD mod	CHOP inh	T cruzi inh	Beta apoptosis	PREPL inh
OCC1(Cc2ccccc2F)CCCN(Cc2c(F)ccc(F)c2F)C1 (centres undefined)	17	0	.	9	-8	7
CSc1nnc(-c2ccncc2)n1/N=C/c1cn(-c2ccccc2)nc1-c1ccc(Cl)cc1	44	0	35	39	3	6
Cc1nc2cc(NC(=O)Nc3nccs3)ccc2n1C	.	1	0	-14	.	-5
CC(C)(C)c1cc(C(=S)N2CCN(CCO)CC2)cc(C(C)(C)C)c1O	1	11*	20	28	-3	3
COc1ccc(NC(=O)c2ccc(NC(=O)CN3CCN(c4ccc(O)cc4)CC3)cc2)cc1	.	17*	.	.	.	.
Cc1ccc(NC(=O)C2(c3cccs3)CCOCC2)cc1C	19	1	-13	3	1	16
O=c1[nH]c(-c2ccccn2)nc(C(F)(F)F)c1Br	20	-3	-5	66*	30	10
Cc1nc(N)nc(N)c1-c1ccc(Cl)c(Cl)c1	.	2	.	.	.	.
COc1ccc(-n2c(-c3ccc(Br)cc3)c[n+]3c2SC(C)C3)cc1 (centres undefined)	.	-3	-25	90*	.	28
CC1=CC(C)C(COC(=O)CN2CCCCC2)C(C)C1 (centres undefined)	-9	11*	0	-2	-2	-10
COc1cccc(C(C)NC(=O)c2ccncc2)c1 (centres undefined)	-4	-2	.	-3	8	-8
O=C(O)CN1C(=O)/C(=C\c2cc(Br)ccc2OCc2ccc(Cl)cc2)SC1=S	98*	4	.	-19	-5	.
CCC(=O)N1CCN(c2nc3ccccc3s2)CC1	-14	-10	6	9	.	14
CC[C@@H]1C=C(C(=O)O)[C@H](c2ccc(Cl)c(Cl)c2)N1S(=O)(=O)c1ccc(C)cc1	.	-4	.	.	-12	22
Cc1cc(-c2cccc([N+](=O)[O-])c2)nc2ccc3ccccc3c12	-6	27*	-23	-18	-6	1
CN(CC(=O)NCCCc1ccccc1)S(=O)(=O)c1ccc(Br)cc1	-6	-1	.	-1	3	1
CCc1ccc2oc(C(=O)NCC(c3ccc(OC)cc3)N3CCCCC3)c(C)c2c1 (centres undefined)	85*	1	.	28	16	2
CCCCCCCCn1c(=O)c(C(=O)OCC)c(O)c2ccccc21	0	2	47	3	-1	8
CCc1nnc(NS(=O)(=O)c2ccc(N/C=C\C(=O)c3ccc4ccccc4c3)cc2)s1	7	14*	13	7	-2	-5
CC(C)(C)NC(=O)CN1C(=O)/C(=C/c2ccccc2)SC1=S	.	0	9	2	-10	-1
CC(C)C(=O)Nc1ccc(Nc2ccccc2)cc1	-15	26*	-14	-2	2	12
Cc1c(C(=O)Nc2cccc(C(F)(F)F)c2)oc2ccc(S(=O)(=O)N3CCOCC3)cc12	-13	25*	52	.	.	-5
CCCCn1c(=O)[nH]c2ccccc21	-2	2	15	-9	.	3
O=C(Nc1cccc(Cl)c1Cl)c1snnc1-c1ccccc1	-10	-19	1	-4	4	-12
COc1cccc(/C=N/Nc2nc3ccccc3[nH]2)c1O	68	-11	54	48	94*	31
SMILES	CSC inhib	GRIN3A LBD mod	CHOP inh	T cruzi inh	Beta apoptosis	PREPL inh
COc1cc(/C=C/C=C2/CC/C(=C/C=C/c3ccc(O)c(OC)c3)C2=O)ccc1O	.	3	.	.	.	.
COc1ccc(CCN2C(=S)N(C)C(=O)C2CC(=O)Nc2ccc(OC)cc2)cc1 (centres undefined)	97*	-4	27	3	2	7
CCOc1ccc(-n2c(C)c(C(=O)OC)c3cc(O)ccc32)cc1	2	0	81*	9	10	5
CN(C)c1cccc(F)c1C(=O)NC(=O)Nc1ccc(Cl)cc1	.	11*	.	.	.	.
Cc1ccc(NC(=O)NNC(=O)CN2C(=O)COc3ccccc32)cc1	-6	0	.	0	-6	-2
Cc1ccc(C)c(Nc2cc(C)nc(-c3ccccc3O)n2)c1	73	5	.	3	9	15
CC1(C)CC(=O)C2=C(C1)OC1=C(C(=O)CC(C)(C)C1)C2c1ccc(O)c([N+](=O)[O-])c1	-1	0	25	14	-5	-8
